# Measured values: ChEMBL document CHEMBL4130515, “Identification of Privileged Antichlamydial Natural Products by a Ligand-Based Strategy” (J Nat Prod, 2017)
# pIC50: −log10 of the molar value. Structures can show the parent of a compound that is named as a salt.
# How the values were obtained:
# [1] = Cytotoxicity against human HL cells assessed as cell viability at 50 uM after 72 hrs by resazurin dye based fluorescence assay relative to control; details: HL cells, read-out: Activity
# Procedure, shortened: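 HL cells grown overnight to confluence, then exposed to compound at 50 μM for 72 h at 37 °C, four parallel replicates. Read-out after 2 h with 20 μM resazurin in PBS, fluorescence at 570/590 nm (ex/em). Viability % is relative to cells in 0.25% DMSO medium. Usnic acid 50 μM as positive control.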
# Chlamydia pneumoniae [2] = experiment: Antichlamydial activity against Chlamydia pneumoniae K7 infected in HL cells assessed as chlamydial inhibition at 50 uM after 70 hrs by fluorescent microscopic analysis; assay type: functional
# Procedure, shortened: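 Confluent HL cells infected with C. pneumoniae K7 at MOI 0.3 in medium with 1 μg/mL cycloheximide, centrifuged 500 rpm 1 h, then held at 37 °C for 1 h. At 2 h, compound added at 50 μM or DMSO vehicle. After 70 h at 37 °C, inclusions stained and counted in four fields per coverslip under a fluorescence microscope (20×). Inhibition % is relative to mean vehicle counts.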
# Chlamydia pneumoniae [3] = experiment: Antichlamydial activity against Chlamydia pneumoniae K7 infected in HL cells after 70 hrs by fluorescent microscopic analysis; assay type: functional, organism-based
# Procedure, shortened: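 HL cells grown to confluence, infected with C. pneumoniae K7 at MOI 0.3 in medium with 1 μg/mL cycloheximide, centrifuged 500 rpm 1 h, then 37 °C 1 h. At 2 h, inoculum replaced by cycloheximide medium with compound at 12 concentrations from 1 nM to 100 μM. Incubated 70 h at 37 °C, stained, and inclusions counted by fluorescence microscopy. Three runs; IC50 from variable-slope sigmoidal fit. Azithromycin 20 nM as positive control.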
SMILES,"viability at 72 h, 50 µM [1] [%]",inhibition at 50 µM (Chlamydia pneumoniae [2]) [%],"pIC50 (Chlamydia pneumoniae [3]; K7, HL, 70 h)","MIC90 (Chlamydia pneumoniae [3]; K7, 70 h) [µM]"
COc1ccc2c(c1)[nH]c1c(C)nccc12 [HARMINE HYDROCHLORIDE],87.3,26,–,–
Cc1cc2c(C(C)C)c(O)c(O)c(C=O)c2c(O)c1-c1c(C)cc2c(C(C)C)c(O)c(O)c(C=O)c2c1O [GOSSYPOL],0.1,–,–,–
O[C@H]1CCN2Cc3ccccc3N=C12 [VASICINE],102,-1.4,–,–
CO[C@H]1[C@@H](O)[C@@H](C)O[C@H](O[C@H]2[C@H](Oc3cccc4c(O)c5c(=O)oc6ccc(C)c7c(=O)oc(c34)c5c67)O[C@H](C)[C@H](O)[C@@H]2O)[C@@H]1O [CHARTREUSIN],4,–,–,–
CC(C)[C@@]1(NC(=O)[C@@H]2C[C@@H]3c4cccc5[nH]cc(c45)C[C@H]3N(C)C2)O[C@@]2(O)[C@@H]3CCCN3C(=O)[C@H](Cc3ccccc3)N2C1=O [DIHYDROERGOCRISTINE MESYLATE],2.7,–,–,–
C/C=C(/C)C(=O)O[C@H]1CC[C@@]2(C)[C@@H]3CC[C@H]4[C@]5(O)C[C@H](O)[C@@]6(O)[C@@H](CN7C[C@@H](C)CC[C@H]7[C@@]6(C)O)[C@]5(O)C[C@@]42O[C@]13O [CEVADINE],98.6,39,–,–
C[C@]1(C(=O)O)CCC[C@]2(C)c3cc(O)ccc3CC[C@@H]12 [PODOCARIC ACID],27.9,–,–,–
O=C1Nc2ccccc2/C1=C1/Nc2ccccc2C1=O [INDIRUBIN],92.5,2,–,–
C[C@@H]1C[C@@H]([C@H](O)CC2CC(=O)NC(=O)C2)C(=O)[C@@H](C)C1 [CYCLOHEXIMIDE],66.4,–,–,–
CC(C)=CCC[C@](C)(O)[C@H]1CC[C@]2(C)[C@@H]1CC[C@@H]1[C@@]3(C)CCC(=O)C(C)(C)[C@@H]3CC[C@]12C [DIPTEROCARPOL],32.1,–,–,–
C[C@@H]1C[C@H]2O[C@@H]2/C=C\C=C\C(=O)Cc2c(Cl)c(O)cc(O)c2C(=O)O1 [RADICICOL],0.6,–,–,–
CC(=O)O[C@H]1[C@H]2O[C@]23[C@@H]2CC[C@@H]4C[C@@H](O)CC[C@]4(C)[C@H]2CC[C@]3(C)[C@H]1c1ccc(=O)oc1 [CINOBUFAGIN],0.2,–,–,–
COc1ccc([C@@H]2CC(=O)c3c(O)cc(O[C@@H]4O[C@H](CO[C@@H]5O[C@@H](C)[C@H](O)[C@@H](O)[C@H]5O)[C@@H](O)[C@H](O)[C@H]4O)cc3O2)cc1O [HESPERIDIN],101,26.8,–,–
C[C@H]1O[C@@H](O[C@H]2[C@@H](O)C[C@H](O[C@H]3[C@@H](O)C[C@H](O[C@H]4CC[C@@]5(C)[C@H](CC[C@@H]6[C@@H]5CC[C@]5(C)[C@@H](C7=CC(=O)OC7)CC[C@]65O)C4)O[C@@H]3C)O[C@@H]2C)C[C@H](O)[C@@H]1O [DIGITOXIN],0.1,–,–,–
CN1CCc2cc(O)c(O)cc2C1Cc1ccc(O)c(O)c1 (centres undefined) [LAUDANOSOLINE HYDROBROMIDE],72.8,–,–,–
CCCCC[C@H](O)/C=C/C1=C(CCCCCCC(=O)O)C(=O)CC1 [PROSTAGLANDIN B1],109,39.8,–,–
O=C(/C=C/c1ccc(O)c(O)c1)OCCc1ccccc1 [CAFFEIC ACID PHENETHYL ESTER],46,–,–,–
CC(=O)N[C@H]1CN2CC[C@H](O)[C@@H]2[C@@H](O)[C@@H]1O,86.6,59.8,4.17,–
c1cc2c(cc1[C@H]1OC[C@H]3[C@@H]1CO[C@H]3c1ccc3c(c1)OCO3)OCO2 [ASARININ],57.1,–,–,–
OC[C@@H]1CCCN2CCCC[C@H]12 [LUPININE],98.7,28.2,–,–
CCOC(=O)Oc1c(OC)cc(C(=O)O[C@H]2C[C@H]3CN4CCc5c([nH]c6cc(OC)ccc56)[C@@H]4C[C@H]3[C@@H](C(=O)OC)[C@@H]2OC)cc1OC,67.6,–,–,–
C[C@@H]1C/C=C/C=C/C=C/C=C/[C@H](O[C@@H]2O[C@H](C)[C@@H](O)[C@H](N)[C@@H]2O)C[C@@H]2O[C@](O)(C[C@@H](O)C[C@H]3O[C@@H]3/C=C/C(=O)O1)C[C@H](O)[C@H]2C(=O)O [NATAMYCIN],67.1,–,–,–
COc1cc2c(cc1OC)[C@@H]1C(=O)c3ccc4c(c3O[C@@H]1CO2)C=CC(C)(C)O4 [DEGUELIN],21.6,–,–,–
CC(=O)O[C@H]1C(=O)[C@@]2(C)[C@H]([C@H](OC(=O)c3ccccc3)[C@]3(O)C[C@H](O)C(C)=C1C3(C)C)[C@]1(OC(C)=O)CO[C@@H]1C[C@@H]2O [BACCATIN III],34.6,–,–,–

SMILES,"viability at 72 h, 50 µM [1] [%]",inhibition at 50 µM (Chlamydia pneumoniae [2]) [%],"pIC50 (Chlamydia pneumoniae [3]; K7, HL, 70 h)","MIC90 (Chlamydia pneumoniae [3]; K7, 70 h) [µM]"
CC1(C)CC[C@]2(C(=O)O)CC[C@]3(C)C(=CC[C@@H]4[C@@]5(C)CC[C@H](O)C(C)(C)[C@@H]5CC[C@]43C)[C@@H]2C1 [OLEANOLIC_ACID],36.3,–,–,–
O=c1oc2cc(O)ccc2c2oc3cc(O)ccc3c12 [COUMESTROL],96.3,0,–,–
COc1cc(/C=C/c2ccccc2)oc(=O)c1 [DESMETHOXYYANGONIN],89.8,35.7,–,–
CN1CCc2cc3c(c4c2[C@H]1Cc1ccccc1-4)OCO3 [REMERINE HYDROCHLORIDE],45.2,–,–,–
c1ccc2c3c([nH]c2c1)CNCC3 [TRYPTOLINE],84.8,4.9,–,–
O=c1cc(-c2ccccc2)oc2cc(O)ccc12 [7-HYDROXYFLAVONE],71.1,–,–,–
Oc1cc(O)c2c(c1)O[C@H](c1ccc(O)c(O)c1)[C@H](O)C2 [(-)-EPICATECHIN],93.4,41.7,–,–
C[C@@]1(CO)[C@H](O)CC[C@@]2(C)[C@H]1CC[C@H]1C[C@@H]3C[C@@]12CC[C@]3(O)CO [APHIDICOLIN],92.3,-3.8,–,–
Cn1c(-c2ccc3c(c2)OCO3)cc(=O)c2ccccc21 [GRAVEOLINE],100,5.3,–,–
CCn1cc(C(=O)O)c(=O)c2ccc(C)nc21 [NALIDIXIC ACID],15.8,–,–,–
C[C@@H]1C[C@H]2CC[C@H](O2)[C@H](C)C(=O)O[C@@H](C)C[C@@H]2CC[C@@H](O2)[C@@H](C)C(=O)O[C@H](C)C[C@H]2CC[C@H](O2)[C@H](C)C(=O)O[C@@H](C)C[C@@H]2CC[C@@H](O2)[C@@H](C)C(=O)O1,23.7,–,–,–
CC1COc2c(N3CCN(C)CC3)c(F)cc3c(=O)c(C(=O)O)cn1c23 (centres undefined) [OFLOXACIN],–,–,–,1.38
O=c1c(O[C@@H]2O[C@H](CO)[C@@H](O)[C@H](O)[C@H]2O)c(-c2ccc(O)c(O)c2)oc2cc(O)cc(O)c12 [ISOQUERCETIN],95.8,38,–,–
C=CCc1ccc(O)c(-c2ccc(O)c(CC=C)c2)c1 [HONOKIOL],8.8,–,–,–
C=C1CC[C@H]2O[C@]2(C)CC[C@@H]2[C@@H]1CC2(C)C [(-)-CARYOPHYLLENE OXIDE],107,35.7,–,–
CC1=CC(=O)C2=C(C)CC[C@@H]3[C@H](OC(=O)[C@H]3C)[C@@H]12 [DESACETOXYMATRICARIN],93.9,30.1,–,–
C[C@@H]1O[C@@H](OC[C@H]2O[C@@H](Oc3cc(O)c4c(c3)O[C@H](c3ccc(O)c(O)c3)CC4=O)[C@H](O)[C@@H](O)[C@@H]2O)[C@H](O)[C@H](O)[C@H]1O [ERIOCITRIN],75.2,8.6,–,–
O=c1cc(-c2ccc(O)cc2)oc2cc(O[C@@H]3O[C@H](CO)[C@@H](O)[C@H](O)[C@H]3O)cc(O)c12 [APIGETRIN],48.1,–,–,–
COc1c(O)c2c(=O)cc(OC)c3c4c(OC)cc(=O)c5c(O)c(OC)c6c(c(c1CC(C)(O)C6C(C)=O)c23)c54 (centres undefined),-0.3,–,–,–
COc1ccc(C(=O)OC2C[C@H]3CC[C@H](C2)N3C)cc1OC (some centres undefined) [CONVOLVAMINE HYDROCHLORIDE],78.8,21.1,–,–
C=C1C(=O)[C@]23[C@H](O)[C@H]1CC[C@H]2[C@@]12CO[C@]3(O)[C@@H](O)[C@@H]1C(C)(C)CC[C@@H]2O [ORIDONIN],0,–,–,–
O=C1C[C@@H](c2ccc(O)c(O)c2)Oc2c1ccc(O[C@@H]1O[C@H](CO)[C@@H](O)[C@H](O)[C@H]1O)c2O [FLAVANOMAREIN],82.6,22.1,–,–
O=C1c2c(O)cc(O)cc2O[C@H](c2ccc(O)c(O)c2)[C@H]1O [(+)-TAXIFOLIN],95.2,13.4,–,–
